Most compounds without a hit are left out; they make up all but 3.2% or so of the library.
MEKK2mut PB1 HTS: signal of MEK5 binding to mutant human MEKK2 PB1 domain; percent response, % at 10 µM; bead flow cytometry, Alexa488-MEK5 binding to MEKK2 mutant; actives 0.35% (n = 290,000); in the data active = percent response above about 24%, passing the limit was not always enough
UBC13 polyUb: human UBC13 polyubiquitination inhibition | actives 0.47% (n = 330,000) | inhibition, % at 20 µM | UBC13 polyubiquitin chain formation, TR-FRET | P61088; in the data active = inhibition above about 45%, passing the limit was not always enough
MEKK3 PB1 HTS: MEKK3-MEK5 PB1 interaction, increase or decrease; binding response (% of control), % at 10 µM; Q99759; actives 1.4% (n = 290,000); bead-based flow cytometry, Alexa488-MEK5 binding to MEKK3; actives lie on both sides; 0 = blocked by unlabeled MEK5, 100 = vehicle; AID 1529;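 active = binding response more than 3 SD above or below the average of its plate-row segment, actives on both sides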;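 also: Alexa488 bead fluorescence after subtracting the streptavidin-only scavenger bead signal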
MEKK2wt PB1 HTS: raises or lowers MEK5 binding to wildtype human MEKK2 PB1 domain; bead flow cytometry, Alexa488-MEK5 binding to MEKK2 WT; actives lie on both sides; binding response (% of control), % at 10 µM; actives 1.1% (n = 290,000); AID 1531; in the data active = binding response below about 67% or above about 130%
Apaf1 inhib: blocks human Apaf-1 apoptosome activity; inhibition, % at 20 µM; reconstituted apoptosome caspase-3 activity, DEVD-Rh110 fluorescence; actives 0.71% (n = 330,000); O14727; active = inhibition of at least 40% at 20 µM;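 also: plate controls were DMSO wells for no effect and DEVD-CHO caspase inhibitor wells for full effect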
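System: Apoptosome proteins | Medium: Hepes pH 7.5 with detergent and BSA | Also added: Cytochrome c trigger plus (Z-DEVD)2-Rh110 caspase-3 substrate | Incubation: 30 min compound preincubation, 50 min activation, room temperature | Detection: Rhodamine 110 fluorescence at Ex 480/Em 540 nm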
Pemphigus Ab inh: human desmoglein-3 autoantibody binding inhibition; actives 0.48% (n = 310,000); DSG3-coupled beads, scFv-anti-DSG3-GFP binding, flow cytometry; hits give low values; binding (percent of control), % at 10 µM; AID 588358;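 active = binding more than 3 SD below its plate's average and above zero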;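 also: hits lower antibody fragment binding to DSG3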
MEKK2wt confirm: raises or lowers MEK5 binding to wildtype human MEKK2, retest. shares compounds with MEKK3 PB1 HTS. bead flow cytometry, Alexa488-MEK5 binding to MEKK2 WT; actives lie on both sides. binding response (% of control), % at 10 µM. actives 2.4% (n = 5,900). AID 1892; in the data active = binding response below about 16% or above about 210%; inactive = in between
MEKK2mut confirm: signal of MEK5 binding to mutant human MEKK2, retest. bead flow cytometry, Alexa488-MEK5 binding to MEKK2 mutant. percent response, % at 10 µM. shares compounds with MEKK3 PB1 HTS. actives 2% (n = 5,900). AID 1893; in the data active = percent response mostly above about 71%, no sharp cut-off; inactive = mostly below about 38%;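 also: higher means compound restores mutant binding toward wildtype level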
MEKK3 confirm: MEKK3-MEK5 PB1 inhibition, single concentration confirmation. binding response (% of control), % at 10 µM. bead flow cytometry, Alexa488-MEK5 binding to MEKK3; hits give low values. actives 1.8% (n = 5,900). shares compounds with MEKK3 PB1 HTS;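 active = binding response below 72% of control, or above a set upper limit, though filed actives all read lower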;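 also: 100% = DMSO only wells and 0% = binding blocked by excess unlabeled MEK5; lower values mean stronger disruption of MEK5 binding to MEKK3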
Starred values were filed as active, the others as inactive; ? = inconclusive; . = not tested or not shown; [ ] = remark or other dose.

SMILES	MEKK2mut PB1 HTS	UBC13 polyUb	MEKK3 PB1 HTS	MEKK2wt PB1 HTS	Apaf1 inhib	Pemphigus Ab inh	MEKK2wt confirm	MEKK2mut confirm	MEKK3 confirm
COc1ccc(N2C(=O)c3cccc4cc(Br)cc(c34)C2=O)cc1	-18.0	-6.9	73.0*[inhibitor]	91.0	3.7	70.7	96.0	-3.0	97.0
CCc1cc(C(=O)N=Nc2c(O)[nH]c3ccc([N+](=O)[O-])cc23)c2ccccc2n1	-1.0	-32.2	101.0	102.0	16.9	103.9	.	.	.
CCOCCCNCC(O)c1ccccc1 (stereo unspecified)	2.0	8.7	162.0*	116.0	-7.2	131.1	94.0	-10.0	96.0
CCN(CC)S(=O)(=O)c1cc(C(=O)Nc2cc(Cl)ccc2N2CCN(C)CC2)ccc1Cl	24.0	11.1	109.0	161.0*	21.1	100.3	150.0	33.0	108.0
CS(=O)(=O)CCC(C(=O)O)N1C(=O)c2ccc(Oc3ccc(Cl)cc3)cc2C1=O (stereo unspecified)	6.0	-4.0	103.0	106.0	4.6	101.5	.	.	.
Cc1ccc(CCNS(=O)(=O)c2c(C)nc3sccn3c2=O)cc1	6.0	1.4	103.0	109.0	-5.7	112.0	.	.	.
CC(C)S(=O)(=O)c1nsc2nc(=O)c(/C=C3\C=Nc4ccccc43)c(N)n12	1.0	-2.4	129.0*	110.0	-3.1	99.6	94.0	-1.0	97.0
CC(C)(C)C(=O)Nc1ccc(NC(=O)C(C)(C)C)cc1	-31.0	5.2	48.0*[inhibitor]	48.0	-23.8	87.7	87.0	-12.0	78.0
N=C1/C(=C\c2coc3ccccc3c2=O)C(=O)N=C2SC(c3ccncc3)=NN12	-10.0	2.6	70.0*[inhibitor]	67.0	23.8	101.1	101.0	2.0	101.0
CCN1CCN(S(=O)(=O)c2ccc3ccccc3c2)CC1	-20.0	-7.7	50.0*[inhibitor]	67.0	1.9	97.2	104.0	2.0	101.0
Cc1ccc(OCC(O)CN2C(=O)NC(C)(C)C2=O)cc1 (stereo unspecified)	8.0	1.0	73.0*[inhibitor]	90.0	-13.8	104.2	100.0	-7.0	101.0
CC12CCC=CC1=C(C=O)C1C2CCC2(C)C(O)CCC12 (stereo unspecified)	.	.	.	.	.	116.9	.	.	.
Cc1ccc(N(CC(N)=O)C2SC(=O)N(C)C2=O)cc1 (stereo unspecified)	5.0	-0.2	126.0*	125.0	-488.1	?	102.0	-5.0	98.0
O=C(/C=N/O)NCc1ccncc1	15.0	0.2	123.0*	125.0	-6.2	100.7	96.0	-1.0	98.0
CC(=O)c1ccc(N2CCN(C(=O)c3c(-c4ccccc4Cl)noc3C)CC2)cc1	4.0	3.5	95.0	100.0	11.4	112.4	.	.	.
O=C(O)c1cccc(-n2cccc2/C=C2/NC(=O)N(c3ccc(Cl)cc3)C2=O)c1	-7.0	.	74.0*[inhibitor]	63.0*[inhibitor]	.	40.6*	76.0	-30.0	86.0
Nc1nonc1C(=O)NCCNCc1ccccc1OCc1ccccc1F	8.0	7.5	123.0*	124.0	17.0	.	113.0	14.0	103.0
O=C(Nc1ccc(S(=O)(=O)N2CCCC2)cc1)c1ccc(Br)o1	1.0	5.7	97.0	96.0	11.0	100.0	.	.	.
COc1ccc(C(=O)O)cc1S(=O)(=O)Nc1ccccc1Cc1ccccc1	-3.0	4.7	100.0	97.0	-5.0	.	.	.	.
O=C(C1=C[C@@H](c2coc3ccccc3c2=O)C[C@@H](OCc2ccc(CO)cc2)O1)N1CCOCC1	1.0	-0.6	82.0*[inhibitor]	101.0	14.1	98.3	97.0	-3.0	98.0
CCOC(=O)CN(c1ccccn1)S(=O)(=O)c1ccccc1	10.0	12.3	103.0	106.0	-5.8	101.7	.	.	.
